Source: ChEMBL document CHEMBL4513216, “Probing the Open Global Health Chemical Diversity Library for Multistage-Active Starting Points for Next-Generation Antimalarials” (ACS Infect Dis, 2020)

experiment: Toxicity liver stage against HepG2, at 10uM; assay type: cell-based; set-up: test concentration 10 uM, cell line HepG2-A16-CD81EGFP; conditions: human, HepG2-A16-CD81EGFP cells; read-out: INHIBITION
Summary of the method: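 Uninfected HepG2-A16-CD81EGFP cells, 3 × 10^3 per well, 1536-well, plated on prespotted compound at 10 μM final, parasite-free screening media added to match infected plates; puromycin 10 μM positive, DMSO 0.5% negative; run in parallel with 48 h PbLuc assay at 37 °C, 5% CO2; viability by CellTiter-Glo luminescence, normalized to controls.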

| Structure (SMILES) | cytotoxicity at 10 µM [%] |
| --- | --- |
| Cc1cccc(CN2CCN3C(=O)NC[C@H]3C2)n1 | -3.3 |
| Clc1ccc(-c2c[nH]c([C@@H]3COCCN3)n2)cc1 | -10.1 |
| Cc1cc2[nH]c(=O)c(=O)[nH]c2cc1S(=O)(=O)NC1CCCCC1 | -8.41 |
| CN(Cc1ccccc1)C(=O)Cn1nc(N2CCOCC2)ccc1=O | 9.55 |
| O=C(NCC(F)(F)F)c1ccc(-n2cccn2)nn1 | -8.35 |
| O=C(c1ccco1)N1C[C@H]2CCCN(C(=O)c3ccsc3)[C@H]2C1 | 8.36 |
| c1ccc(CN2Cc3ccnn3CC(COCc3cccnc3)C2)nc1 (stereo unspecified) | -146 |
| CCN1C(=O)C2(CCOCC2)c2cc(NC(=O)c3cnccn3)ccc21 | -2.98 |
| CC(C)N(C)C(=O)C1=NOC2(CCN(C(=O)NCc3cccnc3)C2)C1 (stereo unspecified) | -3.75 |
| CCN(CC)Cc1nnc2sc(-c3cc(C(C)C)[nH]n3)nn12 | -7.02 |
| COC(=O)N1CCc2ccc(NC(=O)c3cn(C)nn3)cc2C1 | -1.3 |
| COCC(=O)N1CCC(c2nc3ccc(-c4ccccc4)cn3n2)CC1 | -0.555 |
| O=C(C1CC=CC1)N1C[C@@H]2[C@@H](C1)OCC(=O)N2Cc1cccnc1 | 2.45 |
| CC(C)n1cc(S(=O)(=O)N2CCSCC2)cn1 | 6.64 |
| COc1cc2cc(C(=O)N[C@@H](C)C(=O)O)n(C)c2c(OC)c1OC | 12.5 |
| CCS(=O)(=O)Nc1ccn(Cc2cccc(Cl)c2)n1 | -4.49 |
| CCC(C)c1noc(C2CCN(C(=O)c3cccs3)CC2)n1 (stereo unspecified) | -12.8 |
| Cc1noc(C)c1CC(=O)N1CCC(c2ccn3nccc3n2)CC1 | -0.317 |
| CC1CCc2nn(CCNC(=O)C3CCCC3)c(=O)cc2C1 (stereo unspecified) | 7.71 |
| Cc1ccc2c(c1)C(=O)NCC1(CCN(C(=O)c3csc(C)c3)CC1)O2 | -27.7 |
| Cc1cnn(CC(C)NCc2cccc(C#N)c2)c1 (stereo unspecified) | -2.62 |
| O=C(CCC(=O)N1CCc2ccccc2C1)c1cccs1 | -61.8 |
| COc1ccc(NC(=O)N2CCN(CCSc3ccccc3)CC2)cc1 | 6.13 |

| Structure (SMILES) | cytotoxicity at 10 µM [%] |
| --- | --- |
| O=C(C1CC1)N(CCc1ccccc1)C1CCOC1 (stereo unspecified) | -6.93 |
| CCOc1c(F)cccc1C(=O)N(C)CCn1cccn1 | 3.76 |
| N#Cc1ccc(CN2CCCCC2Cn2cncn2)c(F)c1 (stereo unspecified) | -1.34 |
| CN(C)Cc1nc(C(C)(C)NC(=O)c2nc3ccccc3s2)no1 | 8.61 |
| CC(C)c1cc(C(=O)N2Cc3ccccc3CC2C(=O)O)nn1C (stereo unspecified) | 7.97 |
| CCc1ncc2c(n1)CN(c1nnc(C)c(C)c1C#N)CC2 | -134 |
| O=C(CCn1cnc2cc(F)c(F)cc21)N1CCN(C2CC2)CC1 | -1.54 |
| O=S(=O)(CCCN1CCc2c(ncn2C2CC2)C1)c1ccccc1 | -3.33 |
| CCOc1ncccc1CNC(=O)c1csc(Br)c1 | 0.291 |
| CC1(C)CC1C(=O)NS(=O)(=O)Cc1cc(-c2ccccc2)no1 (stereo unspecified) | -11 |
| CC1(C)COCCN1C(=O)Cc1csc(Cc2ccccn2)n1 | 3.31 |
| Cc1ccccc1C1CCN(C(=O)CCNS(C)(=O)=O)C1 (stereo unspecified) | -1.03 |
| Cc1ccccc1CS(=O)(=O)c1nnc(N2CCOCC2)s1 | -9.61 |
| O=C(NC1CC1)C1CCCN(c2cccc(C(F)(F)F)n2)C1 (stereo unspecified) | 2.43 |
| COc1cc(OC)cc(C2CCN(CC(=O)NCC(F)(F)F)C2)c1 (stereo unspecified) | 2.29 |
| CC(NCc1ccc(-c2ccc(F)cc2)o1)c1nnc2n1CCC2 (stereo unspecified) | -4.21 |
| COc1cc(C)nc(N2CCN(C(=O)CCc3cccs3)CC2)n1 | 5.77 |
| COC(=O)C(C)(C)NC(=O)C1CC(=O)N(CC(F)(F)F)C1 (stereo unspecified) | -141 |
| Cc1cnn(CC2CCCN2CC(=O)NCc2ccccn2)c1 (stereo unspecified) | -5 |
| CC(C)c1cc(C(=O)NC2CCN(CC(N)=O)CC2)nn1C(C)(C)C | -6.95 |
| COc1ccccc1C(NC(=O)C1CCC1)c1noc(C)n1 (stereo unspecified) | 0.338 |
| Cc1nc(CCNC(=O)NC(C)c2ccc3c(c2)OCCO3)cs1 (stereo unspecified) | -1.18 |
| COCc1ccccc1CNC(=O)CNc1cccc(Cl)c1OC | 6.39 |

| Structure (SMILES) | cytotoxicity at 10 µM [%] |
| --- | --- |
| O=C(NCc1ccc2c(c1)OCO2)N1CCCC2(C1)OCCO2 | 3.07 |
| COc1ccccc1COCC(O)CN(C)c1ccc(C)cc1C (stereo unspecified) | 9.6 |
| CC(CC(=O)Nc1ncn(CC(=O)N2CCCCCC2)n1)C1CC1 (stereo unspecified) | 5.75 |
| NC(=O)C1CCN(CCCNC(=O)Nc2nccs2)CC1 | -0.287 |
| O=C(NCCn1ccnc1)c1csc2c1CCCC2 | -1.34 |
| Cc1cc(CNC(=O)CCc2ccc(S(N)(=O)=O)cc2)no1 | 7.81 |
| O=C(Cn1cc(I)cn1)N1CCNC1=O | 1.53 |
| COCCC(=O)Nc1cc(CC(C)(C)C)n[nH]1 | 3.97 |
| COc1cccc(C2CCCN2C(=O)c2cc3c([nH]c2=O)CCC3)c1 (stereo unspecified) | -12 |
| Cc1noc(C(C)C)c1C(=O)NS(=O)(=O)c1ccc(Cl)cc1 | -8.59 |
| Cc1ccc(CN2C[C@H](OCC3CCN(C)CC3)[C@H]3COC[C@H]32)o1 | 6.19 |
| O=C(NCC1Cn2nnc(-c3ccccc3)c2CO1)c1ccc[nH]1 (stereo unspecified) | -1.2 |
| CCn1c(CC2CCN(S(=O)(=O)Cc3ccccc3)CC2)nn(C)c1=O | -2.43 |
| COc1ccc(OC)c(-c2nc(CN(C)Cc3nonc3C)c(C)o2)c1 | 13.5 |
| CC(C)Oc1cc(N2CCCC(O)C2)nc(N)n1 (stereo unspecified) | -0.796 |
| Cc1cc(C(=O)N(C)Cc2ccoc2)c(NC(=O)C(C)(C)C)s1 | 12.1 |
| Cn1c(Cn2ccnc2)nnc1C1CCN(C(=O)c2cccnc2)CC1 | -96.4 |
| Cc1ccc(C)c(NC(=O)N2C[C@H](N(C)C)C[C@H]2CO)c1 | -0.861 |
| COCc1c(C(=O)N2CCCC(N(C)Cc3ccccc3)C2)noc1C (stereo unspecified) | -16.8 |
| COc1ccccc1N1CCN(C(=O)CCc2nncn2C)C(C)C1 (stereo unspecified) | 16 |
| CC(C)S(=O)(=O)N1CCOC(CCc2ccccc2)C1 (stereo unspecified) | -4.53 |
| O=c1cc(N2CCCCC2)cnn1CC(O)C(F)(F)F (stereo unspecified) | 12.3 |
| O=C1CC2(CCCC2)CC(=O)N1CCn1cnnc1 | -0.54 |

| Structure (SMILES) | cytotoxicity at 10 µM [%] |
| --- | --- |
| COc1ccccc1C(=O)N1CCN(C(=O)CCn2ccnc2)CC1 | -148 |
| CN1CC2(CCN(C(=O)c3cn4cccnc4n3)CC2)CC1=O | -7.72 |
| CC(C)c1noc(Cn2ncc3ccccc3c2=O)n1 | -3.69 |
| CN(CCO)C[C@@H]1CN(Cc2ccccc2C#N)C[C@@H]1CO | -0.951 |
| Cn1cccc1C(=O)N1CCC(c2nccn2Cc2ccncc2)CC1 | -12 |
| CC(C)CN1CC2(CCN(C(=O)C(O)c3cccc(Cl)c3)CC2)CC1=O (stereo unspecified) | -1.45 |
| CN(Cc1cccc(-n2cccn2)c1)Cc1cccs1 | -7.54 |
| Cc1ccc(C#N)c(N2CC(C)(C)[C@@](C)(O)C2)n1 | 1.39 |
| CCc1nc(C)c(CC(=O)N2CCC3(CC2)OCCCC3OC)c(=O)[nH]1 (stereo unspecified) | -0.506 |
| Cc1nc(N)ccc1CC1COc2ccccc2C1 (stereo unspecified) | 3.79 |
| Cc1ccccc1OC1CCN(C(=O)CNC(=O)N(C)C)CC1 | 9.83 |
| COc1cncc(-n2nc(C)c(CC(C)=O)c2C)c1 | -12.8 |
| Cc1ccsc1C(CNC(=O)c1cc(=O)[nH]c(=O)[nH]1)N(C)C (stereo unspecified) | 8.99 |
| CCc1cc(CN2CCC(CCC(=O)Nc3ccccc3Cl)CC2)on1 | 5.27 |
| O=C(CN1CCOCS1(=O)=O)NCCc1ccc(Cl)cc1 | -5.14 |
| CC(C)N1CCC(N2CCN(C3CCC3)CC2CCO)CC1 (stereo unspecified) | -12.5 |
| COC(=O)N1CC(C)=C(C)CN1C(=O)Nc1cccc(Cl)c1 | 0.359 |
| Cc1cc(C(=O)N2CCCCC2C)ccc1NC(=O)N1CCOCC1 (stereo unspecified) | 7.02 |
| Cc1nc(CNC(=O)NCc2cccnc2N(C)C)cs1 | -2.15 |
| CS(=O)(=O)NC1CCN(C(=O)NCc2ccccn2)CC1 | -5.04 |
| COc1cccc(CN(C)CC(=O)NC2(C)CCS(=O)(=O)C2)c1 (stereo unspecified) | -2.3 |
| O=C(NCCOc1ccc2c(c1)OCO2)N1CCCC(CO)C1 (stereo unspecified) | -22.3 |
| Cc1cc(C)n(CC2CN(Cc3nc(C4CC4)no3)CCO2)n1 (stereo unspecified) | -5.13 |

| Structure (SMILES) | cytotoxicity at 10 µM [%] |
| --- | --- |
| CN(C)c1cc(CNC(=O)Nc2nnc(C3CC3)s2)ccn1 | -10.8 |
| CC(C)COC(C)C(=O)NCc1ccc(F)cc1 (stereo unspecified) | -2.9 |
| O=C(Cc1ccc2c(c1)OCCO2)N1CCCC(n2cncn2)C1 (stereo unspecified) | -7.85 |
| O=C(NCc1nnc2ccccn12)N1CCc2sccc2C1 | -1.25 |
| CNC(=O)[C@@H](c1ccccc1F)N1CCC[C@H]1C(=O)NC1CCOCC1 | -3.73 |
| O=C(NCc1cncc2c1CCN(Cc1ccccc1)C2)C1CC1 | 12.1 |
| CS(=O)(=O)N1CCC2(CC1)COC(COc1ccccn1)C2 (stereo unspecified) | 5.63 |
| CCS(=O)(=O)N1C[C@H]2CN(Cc3cccnc3)C(=O)[C@H]2C1 | -17.8 |
| O=C(c1cnoc1)N1CCC[C@]2(C[C@H](Oc3ncccc3F)CO2)C1 | -10.2 |
| NC(=O)COc1ccc(CNCc2cc(F)cc(F)c2)cc1 | -7.85 |
| CS(=O)(=O)N1CC[C@H]2[C@H](C[C@@H](Cn3cncn3)N2CC2CC2)C1 | -6.25 |
| CN1CC2(CCN(C(=O)Cc3ccccn3)CC2)OCC1=O | -3.39 |
| CN(C)CC(=O)N1Cc2nnn(C)c2C(COCc2ccccn2)C1 (stereo unspecified) | 9.26 |
| Cc1ccc(CN2CCC[C@]3(C(=O)O)CN(CC4CC4)C[C@@H]3C2)s1 | -112 |
| CCN1CCC2(CCN(Cc3nccs3)CC2)C1=O | -0.311 |
| COCC(=O)N1CCC2(CCC2N(C)Cc2ccco2)CC1 (stereo unspecified) | 0.169 |
| C[C@@H]1CN(S(C)(=O)=O)C[C@]12CCN(Cc1cccnc1)C2=O | 0.169 |
| CC(c1ccncc1)n1cc2nc(N(C)C)[nH]cc-2c1=O (stereo unspecified) | -3.64 |
| O=C(c1cc(Cl)c[nH]c1=O)N1C[C@H]2CC[C@@H](C1)N(Cc1ccccc1)C2 | -113 |
